The source made the active and inactive calls. The calls are words filed in the database; no cut-off is given here.
Assays:
Type in all cases: functional
Homo sapiens [1] = organism: Homo sapiens; assay: Induction of NfKB1A expression in HAEC at 6 uM after 4 hrs by microarray assay relative to control
Method in brief: (§1)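 Microarray on RNA from duplicate HAEC wells given 3 μM EI4 or 6 μM PEIPC in M199 with 1% FBS for 4 h, or left untreated. Probes with detection p < 0.001 retained. Fold change is mean treated probe level over mean control probe level. Genes counted as regulated at ≥1.2-fold.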

Homo sapiens [2] = organism: Homo sapiens; assay: Induction of RelB expression in HAEC at 6 uM after 4 hrs by microarray assay relative to control; method in brief: as §1
Homo sapiens [3] = organism: Homo sapiens; assay: Induction of ATF-3 expression in HAEC at 3 uM after 4 hrs by qPCR analysis
Method in brief: (§2)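 Cultured HAECs, switched overnight to M199/10% FBS, exposed for 4 h to 3 μM lipid in M199 with 1% FBS, duplicate/replicate wells. Cells scraped, mRNA quantified by qPCR with GAPDH normalization; fold change of treated over untreated cells.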

Homo sapiens [4] = organism: Homo sapiens; assay: Induction of IL-8 expression in HAEC at 6 uM after 4 hrs by microarray assay relative to control; method in brief: as §1
Homo sapiens [5] = organism: Homo sapiens; assay: Induction of IL-6 expression in HAEC at 6 uM after 4 hrs by microarray assay relative to control; method in brief: as §1
Homo sapiens [6] = organism: Homo sapiens; assay: Induction of MCP1 expression in HAEC at 3 uM after 4 hrs by qPCR analysis; method in brief: as §2
Homo sapiens [7] = organism: Homo sapiens; assay: Induction of HO-1 expression in HAEC at 3 uM after 4 hrs by qPCR analysis; method in brief: as §2
Homo sapiens [8] = organism: Homo sapiens; assay: Induction of VCAM-1 expression in HAEC at 6 uM after 4 hrs by microarray assay relative to control; method in brief: as §1
Homo sapiens [9] = organism: Homo sapiens; assay: Induction of CXCL6 expression in HAEC at 6 uM after 4 hrs by microarray assay relative to control; method in brief: as §1
Homo sapiens [10] = organism: Homo sapiens; assay: Induction of ICAM-1 expression in HAEC at 6 uM after 4 hrs by microarray assay relative to control; method in brief: as §1
Homo sapiens [11] = organism: Homo sapiens; assay: Induction of CXCL1 expression in HAEC at 6 uM after 4 hrs by microarray assay relative to control; method in brief: as §1
Homo sapiens [12] = organism: Homo sapiens; assay: Induction of E-selectin expression in HAEC at 6 uM after 4 hrs by qPCR analysis relative to control
Homo sapiens [13] = organism: Homo sapiens; assay: Induction of MCP1 expression in HAEC at 6 uM after 4 hrs by microarray assay relative to control; method in brief: as §1
Homo sapiens [14] = organism: Homo sapiens; assay: Induction of HSP1A1 expression in HAEC at 3 uM after 4 hrs by qPCR analysis
Homo sapiens [15] = organism: Homo sapiens; assay: Induction of IL-8 expression in HAEC at 3 uM after 4 hrs by qPCR analysis; method in brief: as §2
Homo sapiens [16] = organism: Homo sapiens; assay: Inhibition of IL-1beta-induced CXCL1 mRNA expression in HAEC at 3 uM treated 1 hr before IL-1beta stimulation measured after 4 hrs by qPCR analysis
Method in brief: (§3)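 RNA measured by qPCR. HAECs preincubated 1 h with 3 μM EI4, then exposed 4 h to 20 ng/mL IL-1β with EI still present. Value reported as percent reduction of the IL-1β-induced fold change.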

Homo sapiens [17] = organism: Homo sapiens; assay: Induction of MCP1 expression in HAEC at 3 uM after 4 hrs by microarray assay relative to control; method in brief: as §1
[18] = Decrease of IL-8 protein expression in HAEC at 6 uM after 4 hrs by ELISA; conditions: Homo sapiens
Method in brief: (§4)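 HAECs kept overnight in M199 with 10% FBS, then left untreated or given increasing EI concentrations for 4 h in M199 with 1% FBS, triplicate wells. IL-8 and MCP-1 in the collected medium quantified by ELISA. Significance versus untreated control by Student t test.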

Homo sapiens [19] = organism: Homo sapiens; assay: Inhibition of IL-1beta-induced IL-6 mRNA expression in HAEC at 3 uM treated 1 hr before IL-1beta stimulation measured after 4 hrs by qPCR analysis; method in brief: as §3
Homo sapiens [20] = organism: Homo sapiens; assay: Induction of CXCL1 expression in HAEC at 3 uM after 4 hrs by microarray assay relative to control; method in brief: as §1
Homo sapiens [21] = organism: Homo sapiens; assay: Induction of NfKB1A expression in HAEC at 3 uM after 4 hrs by microarray assay relative to control; method in brief: as §1
Homo sapiens [22] = organism: Homo sapiens; assay: Inhibition of IL-1beta-induced MCP-1 mRNA expression in HAEC at 3 uM treated 1 hr before IL-1beta stimulation measured after 4 hrs by qPCR analysis; method in brief: as §3
Homo sapiens [23] = organism: Homo sapiens; assay: Inhibition of IL-1beta-induced MCP-1 protein expression in HAEC at 3 uM co-treated with IL-1beta measured after 4 hrs by ELISA
Method in brief: (§5)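 HAECs preincubated 1 h with 3 μM EI4, then given 20 ng/mL IL-1β plus EI for 4 h. MCP-1 in the medium measured by ELISA and compared with IL-1β alone; significance by p value.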

Homo sapiens [24] = organism: Homo sapiens; assay: Induction of IL-8 expression in HAEC at 3 uM after 4 hrs by microarray assay relative to control; method in brief: as §1
Homo sapiens [25] = organism: Homo sapiens; assay: Inhibition of IL-1beta-induced MCP-1 protein expression in HAEC at 3 uM treated 1 hr before IL-1beta stimulation measured after 4 hrs by ELISA; method in brief: as §5
Homo sapiens [26] = organism: Homo sapiens; assay: Inhibition of IL-1beta-induced CXCL6 mRNA expression in HAEC at 3 uM treated 1 hr before IL-1beta stimulation measured after 4 hrs by qPCR analysis; method in brief: as §3
Homo sapiens [27] = organism: Homo sapiens; assay: Induction of E-selectin expression in HAEC at 3 uM after 4 hrs by microarray assay relative to control; method in brief: as §1
Homo sapiens [28] = organism: Homo sapiens; assay: Induction of IL-8 protein expression in HAEC at 0.75 to 1.5 uM after 4 hrs by ELISA; method in brief: as §4
Homo sapiens [29] = organism: Homo sapiens; assay: Induction of CXCL6 expression in HAEC at 3 uM after 4 hrs by microarray assay relative to control; method in brief: as §1
Homo sapiens [30] = organism: Homo sapiens; assay: Induction of IL-6 expression in HAEC at 3 uM after 4 hrs by microarray assay relative to control; method in brief: as §1
Homo sapiens [31] = organism: Homo sapiens; assay: Induction of RelB expression in HAEC at 3 uM after 4 hrs by microarray assay relative to control; method in brief: as §1
Homo sapiens [32] = organism: Homo sapiens; assay: Inhibition of IL-1beta-induced VCAM-1 mRNA expression in HAEC at 3 uM treated 1 hr before IL-1beta stimulation measured after 4 hrs by qPCR analysis; method in brief: as §3
Homo sapiens [33] = organism: Homo sapiens; assay: Inhibition of IL-1beta-induced ICAM-1 mRNA expression in HAEC at 3 uM treated 1 hr before IL-1beta stimulation measured after 4 hrs by qPCR analysis; method in brief: as §3
Homo sapiens [34] = organism: Homo sapiens; assay: Induction of ICAM-1 expression in HAEC at 3 uM after 4 hrs by microarray assay relative to control; method in brief: as §1
[35] = Decrease of MCP-1 protein expression in HAEC at 6 uM after 4 hrs by ELISA; conditions: Homo sapiens; method in brief: as §4
Homo sapiens [36] = organism: Homo sapiens; assay: Induction of VCAM-1 expression in HAEC at 3 uM after 4 hrs by microarray assay relative to control; method in brief: as §1
Homo sapiens [37] = organism: Homo sapiens; assay: Inhibition of IL-1beta-induced E-selectin mRNA expression in HAEC at 3 uM treated 1 hr before IL-1beta stimulation measured after 4 hrs by qPCR analysis; method in brief: as §3

CCCCC/C=C\CC1/C(=C\C2OC2CCCC(=O)OC(COC(=O)CCCCCCCCCCCCCCC)COP(=O)([O-])OCC[N+](C)(C)C)C(=O)CC1O (stereo not drawn)
fold change (FC) (Homo sapiens [1]): 4 | fold change (FC) (Homo sapiens [2]): 4.2 | Activity (Homo sapiens [3]): Active | fold change (FC) (Homo sapiens [4]): 17 | fold change (FC) (Homo sapiens [5]): 2.2 | Activity (Homo sapiens [6]): Active | Activity (Homo sapiens [7]): Active | fold change (FC) (Homo sapiens [8]): 1.2 | fold change (FC) (Homo sapiens [9]): 1.4 | fold change (FC) (Homo sapiens [10]): 2.3 | fold change (FC) (Homo sapiens [11]): 4.8 | fold change (FC) (Homo sapiens [12]): 2.38 | fold change (FC) (Homo sapiens [13]): 13

CCCCC/C=C\C[C@@H]1/C(=C\C2O[C@@H]2CCCC(=O)O)C(=O)CC1O (single isomer, unassigned)
Activity (Homo sapiens [14]): Active | Activity (Homo sapiens [3]): Active | Activity (Homo sapiens [7]): Active | Activity (Homo sapiens [15]): Active

CCCCC/C=C\C[C@H]1/C(=C\[C@@H]2O[C@H]2CCCC(=O)O)C(=O)C[C@H]1O
Activity (Homo sapiens [14]): Active | Activity (Homo sapiens [3]): Active | Activity (Homo sapiens [7]): Active | Activity (Homo sapiens [15]): Active

CCCCC/C=C\C[C@H]1/C(=C\[C@@H]2O[C@H]2CCCC(=O)O)C(=O)C[C@@H]1O
Activity (Homo sapiens [14]): Active | Activity (Homo sapiens [3]): Active | Activity (Homo sapiens [6]): Active | Activity (Homo sapiens [7]): Active | Activity (Homo sapiens [15]): Active

CCCCC/C=C\C[C@@H]1/C(=C\[C@H]2O[C@@H]2CCCC(=O)O)C(=O)C[C@H]1O
inhibition (Homo sapiens [16]): 53.4% | fold change (FC) (Homo sapiens [17]): 0.2 | Activity [18]: Active | inhibition (Homo sapiens [19]): 76% | fold change (FC) (Homo sapiens [20]): 1.3 | fold change (FC) (Homo sapiens [21]): 0.79 | Activity (Homo sapiens [14]): Active | inhibition (Homo sapiens [22]): 79.6% | inhibition (Homo sapiens [23]): Active | fold change (FC) (Homo sapiens [24]): 3 | inhibition (Homo sapiens [25]): Active | inhibition (Homo sapiens [26]): 87.6% | fold change (FC) (Homo sapiens [27]): 0.21 | Activity (Homo sapiens [3]): Active | Activity (Homo sapiens [6]): Active | Activity (Homo sapiens [28]): Active | fold change (FC) (Homo sapiens [29]): 0.59 | Activity (Homo sapiens [7]): Active | fold change (FC) (Homo sapiens [30]): 0.6 | fold change (FC) (Homo sapiens [31]): 0.8 | inhibition (Homo sapiens [32]): 92.1% | inhibition (Homo sapiens [33]): 52.3% | Activity (Homo sapiens [15]): Active | fold change (FC) (Homo sapiens [34]): 0.75 | Activity [35]: Active | fold change (FC) (Homo sapiens [36]): 0.27 | inhibition (Homo sapiens [37]): 69.5%
